Measured values: ChEMBL document CHEMBL1157336, “Bisabolane sesquiterpenes from the roots of Ligularia cymbulifera” (2006)

Columns and labels:
Format in all cases: functional
Candida albicans = experiment: Antifungal activity against Candida albicans after 48 hrs by broth microdilution assay
In short: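 Yeast tested by broth microdilution in Mueller-Hinton broth; samples serially doubled over 0.0024-1.25 mg/mL. Inoculum from overnight broth culture, final 2 × 10^6 cfu/mL per well. Plates held at 30 °C for 48 h. MIC taken as the lowest concentration showing no turbidity. Duplicate, repeated twice; fluconazole positive control.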

Staphylococcus aureus [1] = experiment: Antibacterial activity against Staphylococcus aureus ATCC 25923 after 24 hrs by broth microdilution assay; settings: ATCC 25923, 24 h
In short: (§1)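 Broth microdilution MIC in Mueller-Hinton broth; serial doubling dilutions over 0.0024-1.25 mg/mL. Overnight broth cultures, inoculum adjusted to 2 × 10^6 cfu/mL final per well. Incubated at 37 °C for 24 h. MIC read as the lowest concentration without visible growth (no turbidity). Duplicate wells, repeated twice; levofloxacin as positive control.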

Escherichia coli = experiment: Antibacterial activity against Escherichia coli ATCC 25922 after 24 hrs by broth microdilution assay; settings: ATCC 25922, 24 h; in short: as §1
Staphylococcus aureus [2] = experiment: Antibacterial activity against methicillin-resistant Staphylococcus aureus isolate after 24 hrs by broth microdilution assay
In short: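 Clinical MRSA isolate; broth microdilution in Mueller-Hinton broth, twofold serial dilutions over 0.0024-1.25 mg/mL, final inoculum 2 × 10^6 cfu/mL from overnight broth culture; 37 °C, 24 h. MIC taken as lowest concentration without visible turbidity. Duplicate wells, repeated twice; levofloxacin positive control.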

Measured: MIC

C=C(C(CC1OC1(C)C)OC(=O)/C(C)=C\C)[C@H]1C[C@H](OC(=O)/C(C)=C\C)[C@@](C)(O)[C@@H](OC(=O)/C(C)=C\C)[C@H]1O (some centres not stated)
> 62.5 µg/mL: Candida albicans | Staphylococcus aureus [1] | Escherichia coli | Staphylococcus aureus [2]

C=C(C(CC1OC1(C)C)OC(=O)/C(C)=C\C)[C@H]1C[C@H]2O[C@@]2(C)C[C@H]1OC(=O)/C(C)=C\C (some centres not stated)
> 62.5 µg/mL: Candida albicans | Staphylococcus aureus [1] | Escherichia coli | Staphylococcus aureus [2]

C=C(C(CC(O)C(C)(C)O)OC(=O)/C(C)=C\C)[C@H]1C[C@H]2O[C@@]2(C)C(=O)[C@@H]1OC(=O)/C(C)=C\C (some centres not stated)
> 62.5 µg/mL: Candida albicans | Staphylococcus aureus [1] | Escherichia coli | Staphylococcus aureus [2]

C=C(C(CC(O)C(C)(C)O)OC(=O)/C(C)=C\C)[C@H]1C[C@H]2O[C@@]2(C)[C@@H](O)[C@H]1OC(=O)/C(C)=C\C (some centres not stated)
> 62.5 µg/mL: Candida albicans | Staphylococcus aureus [1] | Escherichia coli | Staphylococcus aureus [2]

C=C(C(CC1OC1(C)C)OC(=O)/C(C)=C\C)[C@H]1C[C@H]2O[C@@]2(C)[C@@H](OC(=O)/C(C)=C\C)[C@H]1OC(=O)/C(C)=C\C (some centres not stated)
> 62.5 µg/mL: Candida albicans | Staphylococcus aureus [1] | Escherichia coli | Staphylococcus aureus [2]

C=C(C(CC1OC1(C)C)OC(=O)/C(C)=C\C)[C@H]1C[C@H](Cl)[C@@](C)(O)[C@@H](O)[C@H]1OC(=O)/C(C)=C\C (some centres not stated)
> 62.5 µg/mL: Candida albicans | Staphylococcus aureus [1] | Escherichia coli | Staphylococcus aureus [2]

C=C(C(CC1OC1(C)C)OC(=O)/C(C)=C\C)[C@H]1C[C@@H]2O[C@]2(C)[C@@H](OC(=O)/C(C)=C\C)[C@@H]1O (some centres not stated)
> 62.5 µg/mL: Candida albicans | Staphylococcus aureus [1] | Escherichia coli | Staphylococcus aureus [2]

C=C(C(CC1OC1(C)C)OC(=O)/C(C)=C\C)[C@H]1C[C@H]2O[C@@]2(C)[C@H](OC(=O)/C(C)=C\C)[C@@H]1O (some centres not stated)
> 62.5 µg/mL: Candida albicans | Staphylococcus aureus [1] | Escherichia coli | Staphylococcus aureus [2]
